Consider one compound from ChEMBL document CHEMBL5137084 (J Med Chem, 2022).

Data set [1] in a line: Prodrug conversion in carboxylesterase 1 knockout C57BL/6 mouse plasma assessed as increase in 2,6-Dimethoxy-4-(4-phenyl-5-thiophen-2-yl-1H-imidazol-2-yl)phenol release at 16.62 mg/kg, po administered as single dose measured after 2 hrs by LC-MS/MS analysis. To be noted: in vivo. The class given is ADME, organism-based.
Data set [2] can be described thus: Half life in carboxylesterase 1 knockout C57BL/6 mouse plasma at 16.62 mg/kg, po administered as single dose measured upto 8 hrs by LC-MS/MS analysis. The class given is ADME, organism-based.
The nature of data set [3]: Metabolic stability of the compound in carboxylesterase 1 knockout mouse brain assessed as parent compound remaining at 10 uM measured after 1 hr in by UPLC analysis. The class given is ADME, tissue-based. Put shortly: (§1)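 Plasma, or liver or brain homogenised 10-fold in 0.1 M potassium phosphate buffer, from CES1−/− mice. Spiked with 10 μM prodrug (final) and shaken at 37 °C for 1 h, in triplicate. Samples at 0 and 1 h were quenched with three volumes of acetonitrile containing losartan. Intact prodrug was measured by UHPLC-orbitrap MS and expressed as % remaining, mean ± SE.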

Data set [4] in a line: Metabolic stability of the compound in carboxylesterase 1 knockout mouse liver assessed as parent compound remaining at 10 uM measured after 1 hr in by UPLC analysis. The class given is ADME, tissue-based. The method in brief: as §1
The nature of data set [5]: Protein binding in mouse plasma assessed as free fraction at 3 to 10 mg/kg, po by ultrafiltration assay. The class given is ADME, organism-based. To be noted: dose 3-10 mg/kg.
A short description of data set [6]: Tmax in carboxylesterase 1 knockout C57BL/6 mouse brain at 16.62 mg/kg, po administered as single dose measured upto 8 hrs by LC-MS/MS analysis. The format is ADME, organism-based.
Data set [7] is described as follows: Prodrug conversion in carboxylesterase 1 knockout C57BL/6 mouse plasma assessed as Cmax of 2,6-Dimethoxy-4-(4-phenyl-5-thiophen-2-yl-1H-imidazol-2-yl)phenol at 16.62 mg/kg, po administered as single dose measured upto 8 hrs by LC-MS/MS analysis. Particulars: in vivo. Details: time < 8 hrs, dose 16.62 mg/kg, route po. The class given is ADME, organism-based.
Data set [8] can be described thus: Half life in carboxylesterase 1 knockout C57BL/6 mouse brain at 16.62 mg/kg, po administered as single dose measured upto 8 hrs by LC-MS/MS analysis. The class given is ADME, organism-based.
Data set [9] in a line: Ratio of prodrug conversion in carboxylesterase 1 knockout C57BL/6 mouse brain to plasma assessed as 2,6-Dimethoxy-4-(4-phenyl-5-thiophen-2-yl-1H-imidazol-2-yl)phenol release at 16.62 mg/kg, po administered as single dose measured after 2 hrs by LC-MS/MS analysis. The format is ADME, organism-based.
Data set [10] can be described thus: Tmax in carboxylesterase 1 knockout C57BL/6 mouse plasma at 16.62 mg/kg, po administered as single dose measured upto 8 hrs by LC-MS/MS analysis. The format is ADME, organism-based.
Data set [11] is described as follows: Prodrug conversion in carboxylesterase 1 knockout C57BL/6 mouse brain assessed as increase in 2,6-Dimethoxy-4-(4-phenyl-5-thiophen-2-yl-1H-imidazol-2-yl)phenol release at 16.62 mg/kg, po administered as single dose measured after 2 hrs by LC-MS/MS analysis. The format is ADME, organism-based. To be noted: in vivo.
Data set [12] deals with Mus musculus. The data set is described as follows: Antiinflammatory activity against GFAP-EGFP transgenic mouse model assessed as as inhibition of GFP-labeled extracellular vesicle release at 3 to 10 mg/kg, po pretreated with compound for 30 mins followed by IL-1beta injection measured after 4 hrs. The class given is functional, organism-based. Particulars: dose 3-10 mg/kg. Put shortly: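 Euthanized 4 h later. Platelet-free plasma was prepared and GFP+ EVs were captured on anti-GFP antibody-coupled magnetic beads and counted by particle tracking, blinded. Mean ± SEM, one-way ANOVA with Tukey.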

Data set [13] is described as follows: Stability in carboxylesterase 1 knockout C57BL/6 mouse plasma assessed as intact compound level at 16.62 mg/kg, po administered as single dose measured upto 8 hrs by LC-MS/MS analysis. The format is ADME, organism-based. To be noted: read-out: Stability.
Data set [14] is described as follows: Prodrug conversion in carboxylesterase 1 knockout C57BL/6 mouse plasma assessed as AUC of 2,6-Dimethoxy-4-(4-phenyl-5-thiophen-2-yl-1H-imidazol-2-yl)phenol at 16.62 mg/kg, po administered as single dose measured upto 8 hrs by LC-MS/MS analysis. The class given is ADME, organism-based. Set-up: time < 8 hrs, dose 16.62 mg/kg, route po. To be noted: in vivo.
The nature of data set [15]: Prodrug conversion in carboxylesterase 1 knockout C57BL/6 mouse brain assessed as AUC of 2,6-Dimethoxy-4-(4-phenyl-5-thiophen-2-yl-1H-imidazol-2-yl)phenol at 16.62 mg/kg, po administered as single dose measured upto 8 hrs by LC-MS/MS analysis. The class given is ADME, organism-based. Details: dose 16.62 mg/kg, time < 8 hrs, route po. Particulars: in vivo.
Data set [16] can be described thus: Metabolic stability of the compound in carboxylesterase 1 knockout mouse plasma assessed as parent compound remaining at 10 uM measured after 1 hr in by UPLC analysis. The format is ADME, cell-free. The method in brief: as §1
A short description of data set [17]: Stability in carboxylesterase 1 knockout C57BL/6 mouse brain assessed as intact compound level at 16.62 mg/kg, po administered as single dose measured upto 8 hrs by LC-MS/MS analysis. Particulars: read-out: Stability. The format is ADME, organism-based.
The nature of data set [18]: Prodrug conversion in carboxylesterase 1 knockout C57BL/6 mouse brain assessed as Cmax of 2,6-Dimethoxy-4-(4-phenyl-5-thiophen-2-yl-1H-imidazol-2-yl)phenol at 16.62 mg/kg, po administered as single dose measured upto 8 hrs by LC-MS/MS analysis. The class given is ADME, organism-based. Details: dose 16.62 mg/kg, time < 8 hrs, route po. To be noted: in vivo.

The source made the active and inactive calls.

In general, half-life refers to the time needed for the level to fall by half in the phase considered. A high value points to slow loss. By fraction unbound is commonly meant the share of the substance not bound to proteins or other matrix. The Tmax is the time at which the peak concentration occurs. As for `CCC1CC(N2CCCCC2)CC(CC)N1C(=O)Oc1c(OC)cc(-c2nc(-c3ccccc3)c(-c3cccs3)[nH]2)cc1OC` (stereo not drawn), the values for the Drug metabolism in [1] and in data set [11] were 189.3 nM and 61.5 nM, respectively. The half-life in data set [2] is 2.7 h; in data set [8], 1.8 h. Further, the Stability in data set [3] is reported as 100%; in [4] it was 100%; in data set [16], 92%. In addition, the fraction unbound in data set [5] came to 0.9. Further, the Tmax in [6] and in data set [10] was 2 h each time. For the same compound, the values for the Cmax in [7] and in [18] were 190 pmol·h/g and 69 pmol·h/g, respectively. The BPR in data set [9] amounted to 0.24. For the same compound, the outcome in [12] was Active. Further, the results for the concentration at 8 h in data set [13] and in [17] were 283 nM and 35.2 nM, respectively. Moreover, the AUC turned out to be 1047 pmol·h/g in [14] and 247 pmol·h/g in data set [15].
